From the M2OR odorant receptor database

How the values were obtained:
Conditions in all cases: stereoisomer not certain
UniProt Q8VGJ5 = target: T1, UniProt Q8VGJ5
T1 sequence (whole entry): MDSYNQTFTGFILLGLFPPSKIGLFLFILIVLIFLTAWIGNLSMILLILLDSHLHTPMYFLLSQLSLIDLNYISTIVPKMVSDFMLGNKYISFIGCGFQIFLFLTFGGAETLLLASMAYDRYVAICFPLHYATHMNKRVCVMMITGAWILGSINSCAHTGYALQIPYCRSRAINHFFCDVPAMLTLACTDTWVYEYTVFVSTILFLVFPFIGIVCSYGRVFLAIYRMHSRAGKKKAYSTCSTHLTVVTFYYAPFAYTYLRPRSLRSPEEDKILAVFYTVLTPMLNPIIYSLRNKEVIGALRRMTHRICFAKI
How it was run: (§1)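 Whether a receptor–molecule pair is responsive (active) rests on the original authors' judgment that its measured signal was statistically different from baseline. Pairs without that judgment are non-responsive (inactive). Sources used varied assay methods, commonly transient luciferase assays in mammalian cell lines.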

UniProt Q8VGL0 = target: T2, UniProt Q8VGL0
T2 sequence (whole entry): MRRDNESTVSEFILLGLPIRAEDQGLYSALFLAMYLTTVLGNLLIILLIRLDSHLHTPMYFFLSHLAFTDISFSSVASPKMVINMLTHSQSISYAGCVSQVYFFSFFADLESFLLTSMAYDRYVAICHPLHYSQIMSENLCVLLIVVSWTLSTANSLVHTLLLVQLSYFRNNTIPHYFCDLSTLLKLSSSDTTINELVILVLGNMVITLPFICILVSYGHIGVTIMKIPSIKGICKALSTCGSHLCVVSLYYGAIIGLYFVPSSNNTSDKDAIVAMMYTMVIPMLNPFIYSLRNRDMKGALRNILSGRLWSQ
How it was run: as §1

UniProt Q8VGL7 = target: T3, UniProt Q8VGL7
T3 sequence (whole entry): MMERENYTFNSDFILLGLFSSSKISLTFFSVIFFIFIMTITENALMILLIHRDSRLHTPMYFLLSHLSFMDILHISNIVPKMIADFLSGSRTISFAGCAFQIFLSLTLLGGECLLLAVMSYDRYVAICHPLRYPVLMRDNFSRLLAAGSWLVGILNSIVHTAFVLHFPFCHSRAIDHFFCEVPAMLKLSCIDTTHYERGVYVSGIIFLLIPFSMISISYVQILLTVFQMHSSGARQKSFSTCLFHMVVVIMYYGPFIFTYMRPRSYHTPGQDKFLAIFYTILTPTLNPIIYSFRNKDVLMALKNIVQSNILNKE
How it was run: as §1

UniProt Q8VGM2 = target: T4, UniProt Q8VGM2
T4 sequence (whole entry): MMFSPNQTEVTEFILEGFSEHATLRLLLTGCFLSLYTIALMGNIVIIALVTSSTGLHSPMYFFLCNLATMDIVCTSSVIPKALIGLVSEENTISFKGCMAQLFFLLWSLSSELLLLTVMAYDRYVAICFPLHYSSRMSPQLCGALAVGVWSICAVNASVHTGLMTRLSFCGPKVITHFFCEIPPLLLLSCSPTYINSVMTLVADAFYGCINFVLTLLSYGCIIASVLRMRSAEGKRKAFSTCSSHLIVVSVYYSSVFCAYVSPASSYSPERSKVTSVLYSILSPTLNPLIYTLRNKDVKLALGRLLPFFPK
How it was run: as §1

UniProt Q8VGP6 = target: T5, UniProt Q8VGP6
T5 sequence (whole entry): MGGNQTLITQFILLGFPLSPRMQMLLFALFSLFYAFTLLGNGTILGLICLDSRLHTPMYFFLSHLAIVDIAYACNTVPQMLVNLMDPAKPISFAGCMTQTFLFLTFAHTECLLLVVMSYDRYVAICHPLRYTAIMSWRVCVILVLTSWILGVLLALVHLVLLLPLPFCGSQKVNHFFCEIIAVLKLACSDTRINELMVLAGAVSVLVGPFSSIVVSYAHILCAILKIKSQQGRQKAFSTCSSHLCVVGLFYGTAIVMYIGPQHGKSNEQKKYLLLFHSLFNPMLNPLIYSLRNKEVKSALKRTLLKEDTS
How it was run: as §1

UniProt Q8VGQ3 = target: T6, UniProt Q8VGQ3
T6 sequence (whole entry): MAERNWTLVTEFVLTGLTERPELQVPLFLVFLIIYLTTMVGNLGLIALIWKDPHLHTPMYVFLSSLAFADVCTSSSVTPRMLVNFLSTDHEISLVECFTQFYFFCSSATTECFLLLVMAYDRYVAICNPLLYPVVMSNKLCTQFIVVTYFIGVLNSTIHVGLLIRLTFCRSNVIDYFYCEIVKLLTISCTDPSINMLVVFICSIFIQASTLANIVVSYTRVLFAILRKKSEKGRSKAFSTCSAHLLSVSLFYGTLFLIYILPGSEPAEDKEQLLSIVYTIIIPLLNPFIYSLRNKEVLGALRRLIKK
How it was run: as §1

UniProt Q8VGT4 = target: T7, UniProt Q8VGT4
T7 sequence (whole entry): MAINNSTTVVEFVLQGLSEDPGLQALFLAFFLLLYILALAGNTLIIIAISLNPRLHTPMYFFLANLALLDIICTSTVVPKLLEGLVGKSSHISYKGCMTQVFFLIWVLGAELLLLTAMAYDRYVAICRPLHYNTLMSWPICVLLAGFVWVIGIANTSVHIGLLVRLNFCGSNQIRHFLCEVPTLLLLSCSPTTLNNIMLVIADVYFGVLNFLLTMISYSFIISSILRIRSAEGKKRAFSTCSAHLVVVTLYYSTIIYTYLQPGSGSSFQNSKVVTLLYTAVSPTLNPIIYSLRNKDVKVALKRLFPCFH
How it was run: as §1

UniProt Q8VGU3 = target: T8, UniProt Q8VGU3
T8 sequence (whole entry): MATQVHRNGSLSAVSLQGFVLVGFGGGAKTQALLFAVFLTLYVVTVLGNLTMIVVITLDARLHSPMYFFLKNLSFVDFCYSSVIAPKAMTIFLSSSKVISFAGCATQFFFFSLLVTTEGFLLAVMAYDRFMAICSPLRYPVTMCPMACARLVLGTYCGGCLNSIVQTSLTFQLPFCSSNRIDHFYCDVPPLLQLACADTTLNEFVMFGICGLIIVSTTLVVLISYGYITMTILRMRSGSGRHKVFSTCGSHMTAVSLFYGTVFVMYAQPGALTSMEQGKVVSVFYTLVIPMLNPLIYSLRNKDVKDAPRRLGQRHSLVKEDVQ
How it was run: as §1

UniProt Q8VGV1 = target: T9, UniProt Q8VGV1
T9 sequence (whole entry): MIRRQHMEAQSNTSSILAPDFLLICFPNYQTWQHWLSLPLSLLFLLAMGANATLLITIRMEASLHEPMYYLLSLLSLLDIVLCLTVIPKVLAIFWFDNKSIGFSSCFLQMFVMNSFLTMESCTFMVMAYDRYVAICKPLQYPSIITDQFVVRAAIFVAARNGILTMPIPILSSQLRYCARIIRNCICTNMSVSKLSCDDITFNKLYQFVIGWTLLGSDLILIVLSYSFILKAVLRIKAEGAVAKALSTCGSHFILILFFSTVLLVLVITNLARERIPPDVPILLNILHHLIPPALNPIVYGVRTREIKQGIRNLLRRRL
How it was run: as §1

UniProt Q8VGV7 = target: T10, UniProt Q8VGV7
T10 sequence (whole entry): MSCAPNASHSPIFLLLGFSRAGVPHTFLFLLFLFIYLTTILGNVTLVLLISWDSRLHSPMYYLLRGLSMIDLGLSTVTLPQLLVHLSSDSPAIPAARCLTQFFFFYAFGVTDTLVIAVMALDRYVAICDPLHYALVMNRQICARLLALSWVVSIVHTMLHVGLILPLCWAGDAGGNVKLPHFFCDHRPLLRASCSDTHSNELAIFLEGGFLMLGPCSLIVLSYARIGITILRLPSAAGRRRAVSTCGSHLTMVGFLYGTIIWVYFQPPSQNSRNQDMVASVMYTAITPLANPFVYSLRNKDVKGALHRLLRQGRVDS
How it was run: as §1

UniProt Q8VGX3 = target: T11, UniProt Q8VGX3
T11 sequence (whole entry): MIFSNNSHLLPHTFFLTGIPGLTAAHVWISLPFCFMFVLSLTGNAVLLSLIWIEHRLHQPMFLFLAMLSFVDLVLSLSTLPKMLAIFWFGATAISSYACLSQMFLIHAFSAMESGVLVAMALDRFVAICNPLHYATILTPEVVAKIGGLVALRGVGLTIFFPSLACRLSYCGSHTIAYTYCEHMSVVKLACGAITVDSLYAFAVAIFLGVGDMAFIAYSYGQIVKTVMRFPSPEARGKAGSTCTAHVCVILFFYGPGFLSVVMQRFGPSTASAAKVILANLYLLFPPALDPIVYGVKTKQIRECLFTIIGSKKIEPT
How it was run: as §1

UniProt Q8VGX5 = target: T12, UniProt Q8VGX5
T12 sequence (whole entry): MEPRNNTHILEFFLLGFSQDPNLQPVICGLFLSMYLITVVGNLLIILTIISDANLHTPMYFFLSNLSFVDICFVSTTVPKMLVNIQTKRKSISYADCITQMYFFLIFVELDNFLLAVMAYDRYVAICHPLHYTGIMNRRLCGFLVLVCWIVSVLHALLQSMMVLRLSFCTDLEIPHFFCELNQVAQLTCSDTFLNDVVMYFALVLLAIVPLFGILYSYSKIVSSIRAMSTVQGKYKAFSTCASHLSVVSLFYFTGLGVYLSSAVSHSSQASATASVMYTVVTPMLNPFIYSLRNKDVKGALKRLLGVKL
How it was run: as §1

UniProt Q8VGX8 = target: T13, UniProt Q8VGX8
T13 sequence (whole entry): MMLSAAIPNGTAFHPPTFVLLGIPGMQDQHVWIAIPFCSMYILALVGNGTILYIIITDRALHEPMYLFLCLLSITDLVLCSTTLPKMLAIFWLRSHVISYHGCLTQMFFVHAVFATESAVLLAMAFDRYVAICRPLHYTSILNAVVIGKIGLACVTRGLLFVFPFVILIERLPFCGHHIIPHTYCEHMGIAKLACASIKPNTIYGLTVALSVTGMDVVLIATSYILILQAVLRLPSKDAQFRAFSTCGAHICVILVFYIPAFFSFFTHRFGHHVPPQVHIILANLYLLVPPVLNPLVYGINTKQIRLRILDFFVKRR
How it was run: as §1

UniProt Q8VGY6 = target: T14, UniProt Q8VGY6
T14 sequence (whole entry): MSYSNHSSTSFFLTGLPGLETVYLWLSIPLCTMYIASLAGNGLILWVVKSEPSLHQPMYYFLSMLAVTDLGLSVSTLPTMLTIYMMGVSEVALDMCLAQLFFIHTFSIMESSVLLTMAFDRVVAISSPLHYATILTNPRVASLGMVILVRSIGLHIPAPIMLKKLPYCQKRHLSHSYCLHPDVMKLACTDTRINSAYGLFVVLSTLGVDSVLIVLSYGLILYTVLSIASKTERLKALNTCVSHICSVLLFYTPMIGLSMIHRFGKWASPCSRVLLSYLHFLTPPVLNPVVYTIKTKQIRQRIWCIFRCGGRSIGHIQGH
How it was run: as §1

UniProt Q8VGZ2 = target: T15, UniProt Q8VGZ2
T15 sequence (whole entry): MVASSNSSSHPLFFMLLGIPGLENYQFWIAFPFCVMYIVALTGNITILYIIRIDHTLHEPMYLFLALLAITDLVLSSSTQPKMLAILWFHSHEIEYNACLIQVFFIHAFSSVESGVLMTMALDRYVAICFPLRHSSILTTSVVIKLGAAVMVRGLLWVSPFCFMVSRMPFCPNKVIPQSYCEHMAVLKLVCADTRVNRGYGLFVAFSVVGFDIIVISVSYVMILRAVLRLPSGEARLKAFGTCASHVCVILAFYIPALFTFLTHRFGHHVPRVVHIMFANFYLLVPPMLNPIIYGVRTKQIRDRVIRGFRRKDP
How it was run: as §1

UniProt Q8VGZ7 = target: T16, UniProt Q8VGZ7
T16 sequence (whole entry): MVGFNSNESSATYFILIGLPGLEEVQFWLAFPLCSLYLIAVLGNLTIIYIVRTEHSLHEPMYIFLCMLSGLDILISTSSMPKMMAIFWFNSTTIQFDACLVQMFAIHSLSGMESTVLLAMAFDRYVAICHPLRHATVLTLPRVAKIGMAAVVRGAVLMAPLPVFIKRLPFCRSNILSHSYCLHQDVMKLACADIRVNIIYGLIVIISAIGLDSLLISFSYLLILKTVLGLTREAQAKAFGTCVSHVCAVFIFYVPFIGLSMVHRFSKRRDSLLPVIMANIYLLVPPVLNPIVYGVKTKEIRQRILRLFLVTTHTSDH
How it was run: as §1

UniProt Q8VH10 = target: T17, UniProt Q8VH10
T17 sequence (whole entry): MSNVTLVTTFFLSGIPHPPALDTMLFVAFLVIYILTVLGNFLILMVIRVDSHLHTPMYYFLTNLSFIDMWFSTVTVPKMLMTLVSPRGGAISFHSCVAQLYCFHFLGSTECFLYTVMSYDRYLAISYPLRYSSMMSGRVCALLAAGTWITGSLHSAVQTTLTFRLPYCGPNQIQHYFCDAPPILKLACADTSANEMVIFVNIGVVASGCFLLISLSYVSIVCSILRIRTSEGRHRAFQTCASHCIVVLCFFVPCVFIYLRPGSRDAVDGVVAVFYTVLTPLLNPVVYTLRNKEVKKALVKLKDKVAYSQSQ
How it was run: as §1

UniProt Q8VH16 = target: T18, UniProt Q8VH16
T18 sequence (whole entry): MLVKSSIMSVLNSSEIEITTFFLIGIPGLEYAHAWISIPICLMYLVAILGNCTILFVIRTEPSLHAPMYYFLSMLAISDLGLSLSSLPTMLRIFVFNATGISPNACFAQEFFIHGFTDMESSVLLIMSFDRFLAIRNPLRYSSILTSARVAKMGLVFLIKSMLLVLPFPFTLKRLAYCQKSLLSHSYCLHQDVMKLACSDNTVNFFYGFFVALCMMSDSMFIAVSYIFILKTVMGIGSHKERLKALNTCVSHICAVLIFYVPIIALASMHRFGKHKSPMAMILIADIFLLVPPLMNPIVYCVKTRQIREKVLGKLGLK
How it was run: as §1

UniProt Q8VH20 = target: T19, UniProt Q8VH20
T19 sequence (whole entry): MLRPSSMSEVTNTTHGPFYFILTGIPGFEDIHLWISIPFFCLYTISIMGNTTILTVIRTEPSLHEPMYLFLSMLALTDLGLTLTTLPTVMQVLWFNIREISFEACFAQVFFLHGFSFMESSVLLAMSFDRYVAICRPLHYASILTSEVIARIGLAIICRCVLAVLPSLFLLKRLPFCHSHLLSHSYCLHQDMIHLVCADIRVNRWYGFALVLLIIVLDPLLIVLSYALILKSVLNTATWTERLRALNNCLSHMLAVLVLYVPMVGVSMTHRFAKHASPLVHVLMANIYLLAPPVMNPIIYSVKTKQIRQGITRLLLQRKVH
How it was run: as §1

Measured: odorant receptor agonist call;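 further: active if original authors judged signal statistically different from baseline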

O=c1cc(O)c2ccccc2o1
inactive: all assays above
